Bioassay records: PubChem, several laboratories
Rows were chosen to be rich in hits. Some 2.1% of all compounds tested hit in one or more screens of this group.
EBI2 antag – EBI2 receptor antagonists, beta-arrestin recruitment, primary screen, cell-based, luminescence, 7a,25-OHC stimulation, uHTS; G-protein coupled receptor 183 (Homo sapiens), P32249; 7a,25-OHC stimulated; inhibition, % at 5 µM; 360,000 tested, 0.81% active; in the data active = inhibition above about 38%;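 note: enzyme fragment complementation signal reports receptor beta-arrestin coupling in cells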
CXCR6 inh – CXCR6 receptor inhibitors, primary screen, cell-based, beta-arrestin, luminescence, CHO-K1 PathHunter, 1536-well | inhibition, % at 20 µM | 360,000 tested, 0.36% active; in the data active = inhibition above about 34%, passing the limit was not always enough;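 note: antagonist mode with CXCL16 agonist at 10 nM final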
CCR6 antagonist – CCR6 receptor antagonists, primary screen, cell-based, CHO-K1, luminescence, beta-arrestin, uHTS. C-C chemokine receptor type 6 (Homo sapiens), P51684. CHO-K1 CCR6 PathHunter beta-arrestin, CCL20-stimulated. inhibition, % at 20 µM. 340,000 tested, 0.49% active. AID 493098, 2011;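 active = compounds whose inhibition of the agonist-driven luminescence signal at 20 µM reaches about 50%, limit read from the data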;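 note: cells stimulated with CCL20 at 14 nM final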
APJ agonist – agonists of human apelin receptor APJ, primary screen, CHO-K1 cells, PathHunter beta-arrestin, luminescence; AID 2520, 2010; 330,000 tested, 0.11% active; activation, % at 20 µM; P35414; 0% DMSO wells, 100% apelin;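 active = activation more than six SD over the plate average, tested at 20 µM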
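Assay system: CHO-K1 APJ beta-arrestin complementation cell line / Compound: single test compound dose, 20 µM final, 1% DMSO / Times: overnight seeding, 90 min compound at 25 °C, 1 h detection / Technique: beta-gal luminescence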
m5-HT2A agonist – mouse Htr2a agonists via beta-arrestin recruitment, primary screen, cell-based, luminescence. 5-hydroxytryptamine receptor 2A (Mus musculus), P35363. activation, % at 7.6 µM. AID 624169, 2012. 360,000 tested, 0.66% active. CHO-K1 mHTR2A beta-arrestin complementation; percent of 30 µM serotonin response;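 active = activation above a run cutoff, the mean activation of all tested compounds plus 3 SD, cut at about 14% in these data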
APJ antagonist – antagonists of human apelin receptor APJ, primary screen, CHO-K1 cells, beta-arrestin complementation, luminescence | P35414 | inhibition, % at 20 µM | 330,000 tested, 0.32% active | AID 2521, 2010;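 active = inhibition above about 40% at 20 µM, limit read from the data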;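 note: cells challenged with 10 nM apelin-13 agonist together with compound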
MOR ag counter – OPRM1 agonists via beta-arrestin recruitment, confirmation, counter-screen for mouse HTR2A agonist project, cell-based, luminescence, single concentration | U2OS OPRM1 beta-arrestin PathHunter; DMSO 0%, DAMGO 9.3 µM 100% | activation, % at 9.3 µM | 2,300 tested, 5.3% active | shares compounds with m5-HT2A agonist;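 active = mean activation above the mean of DMSO-only wells plus 3 SD, cut at about 0.5% in these data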
Target sequence (P35372 whole entry, looked up): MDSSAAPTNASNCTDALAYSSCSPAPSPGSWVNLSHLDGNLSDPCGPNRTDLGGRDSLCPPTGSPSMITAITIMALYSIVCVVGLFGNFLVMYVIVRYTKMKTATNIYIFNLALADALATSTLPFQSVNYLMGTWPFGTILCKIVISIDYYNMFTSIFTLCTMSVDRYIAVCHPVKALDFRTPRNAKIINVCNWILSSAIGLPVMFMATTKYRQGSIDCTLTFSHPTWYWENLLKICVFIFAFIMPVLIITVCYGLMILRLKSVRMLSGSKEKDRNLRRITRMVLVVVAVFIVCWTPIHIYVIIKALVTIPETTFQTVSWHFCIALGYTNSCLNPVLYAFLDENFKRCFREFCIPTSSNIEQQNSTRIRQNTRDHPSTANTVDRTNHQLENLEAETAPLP
HTR2A ag conf – mouse HTR2A agonists, beta-arrestin recruitment, confirmation, cell-based, luminescence, CHO-K1 PathHunter, triplicate | shares compounds with m5-HT2A agonist | DMSO 0%, 30 µM serotonin 100% | activation, % at 7.6 µM | 2,300 tested, 19% active | AID 624381, 2012;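 active = mean activation across triplicates above the hit threshold derived in the original primary screen, cut at about 15% in these data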
Hits are given with their value.

Screening CCOc1ccc(C(=O)NNC(=O)CN2C(=O)C3CC=CCC3C2=O)cc1OC (stereo unspecified) returned EBI2 antag inactive, CXCR6 inh inactive, CCR6 antagonist inactive, APJ agonist inactive, m5-HT2A agonist inactive and APJ antagonist inactive.
For O=C(Nc1ccncc1)c1cc(-c2cccc(Br)c2)nc2ccccc12 the results were EBI2 antag inactive, CXCR6 inh inactive, CCR6 antagonist inactive, APJ agonist inactive, m5-HT2A agonist 14.8, APJ antagonist inactive, MOR ag counter 3.7 and HTR2A ag conf inactive.
For C[C@H]1CN([C@@H](C)CO)S(=O)(=O)c2ccc(C#Cc3cccnc3)cc2O[C@@H]1CN(C)C(=O)Nc1ccc2c(c1)OCO2 the results were EBI2 antag inactive, CXCR6 inh inactive and m5-HT2A agonist inactive.
COc1cc(C)c(S(=O)(=O)NCc2ccc3c(c2)OCO3)cc1C was read as EBI2 antag inactive, CXCR6 inh inactive, CCR6 antagonist inactive, APJ agonist inactive, m5-HT2A agonist 29.2, APJ antagonist inactive, MOR ag counter inactive and HTR2A ag conf inactive.
Screening CC(C)CNC(=O)CN(c1ccccc1)S(=O)(=O)c1ccccc1[N+](=O)[O-] returned EBI2 antag inactive, CXCR6 inh inactive, CCR6 antagonist inactive, APJ agonist inactive, m5-HT2A agonist inactive and APJ antagonist inactive.
Screening COc1ccc(-c2cnc3c(NC(C)=O)cc(-c4ccc(C(=O)N5CCOCC5)cc4)cn23)cc1OC returned EBI2 antag inactive, CXCR6 inh inactive, m5-HT2A agonist 15, MOR ag counter inactive and HTR2A ag conf inactive.
Cc1ccc(C(C(=O)NCc2ccccc2)N(C(=O)c2csnn2)C2CC2)cc1 (stereo unspecified) was read as EBI2 antag inactive, CXCR6 inh inactive, CCR6 antagonist inactive, APJ agonist inactive, m5-HT2A agonist 18.9, APJ antagonist inactive, MOR ag counter inactive and HTR2A ag conf inactive.
For Cc1cc(S(=O)(=O)N2CCN(CC(=O)NCCc3cccs3)CC2)ccc1Br the results were EBI2 antag inactive, CXCR6 inh inactive, CCR6 antagonist inactive, APJ agonist inactive, m5-HT2A agonist inactive and APJ antagonist inactive.
`CCNC(=S)Nc1ccc(OCC)cc1` gave EBI2 antag inactive, CXCR6 inh inactive, CCR6 antagonist inactive, APJ agonist inactive, m5-HT2A agonist inactive and APJ antagonist inactive.
COc1ccc(/C=N/Nc2ccc(C(=O)O)cc2)c(OC)c1OC was read as EBI2 antag inactive, CXCR6 inh inactive, CCR6 antagonist inactive, APJ agonist inactive, m5-HT2A agonist inactive and APJ antagonist inactive.
`CC(=O)Nc1ccc(C(=O)OCC(=O)Nc2ccc(N3CCOCC3)cc2)cc1` gave EBI2 antag inactive, CXCR6 inh inactive, CCR6 antagonist inactive, APJ agonist inactive, m5-HT2A agonist inactive and APJ antagonist inactive.
For CCCCC[C@@H](C)N1C[C@H](COCc2ccccc2)Oc2cc(N3CCC[C@H]3COC)ccc2S1(=O)=O the results were EBI2 antag inactive, CXCR6 inh inactive and m5-HT2A agonist inactive.
`COc1ccc(CN2CCN(C(=O)c3ccco3)CC2)cc1OC` gave EBI2 antag inactive, CXCR6 inh inactive, CCR6 antagonist inactive, APJ agonist inactive, m5-HT2A agonist 32, APJ antagonist inactive, MOR ag counter inactive and HTR2A ag conf 82.
For c1ccc(Nc2nc(Nc3ccccc3)nc(N3CCNCC3)n2)cc1 the results were EBI2 antag inactive, CXCR6 inh inactive, CCR6 antagonist inactive, APJ agonist inactive, m5-HT2A agonist 20.5, APJ antagonist inactive, MOR ag counter inactive and HTR2A ag conf inactive.
For Cc1cccc(C)c1OCC(O)CNS(=O)(=O)c1ccccc1C(=O)N1CCOCC1 (stereo unspecified) the results were EBI2 antag inactive, CXCR6 inh inactive, CCR6 antagonist inactive and m5-HT2A agonist inactive.
Screening COC(=O)c1ccn(CSc2cc(Cl)ccc2Cl)n1 returned EBI2 antag inactive, CXCR6 inh inactive, CCR6 antagonist inactive, APJ agonist inactive, m5-HT2A agonist 21, APJ antagonist inactive, MOR ag counter 0.6 and HTR2A ag conf inactive.
O=C(COC(=O)c1ccc([N+](=O)[O-])s1)NC(=O)NCc1ccccc1 was read as EBI2 antag inactive, CXCR6 inh inactive, CCR6 antagonist inactive, APJ agonist inactive, m5-HT2A agonist inactive and APJ antagonist inactive.
COc1ccc(Cn2ccnc2SCC(=O)NC2CCCC2)cc1 was read as EBI2 antag inactive, CXCR6 inh inactive, CCR6 antagonist inactive, APJ agonist inactive, m5-HT2A agonist inactive and APJ antagonist inactive.
Screening COc1ccc(NC(=O)CSCC(=O)OCc2cccc(OC)c2OC)cc1 returned EBI2 antag inactive, CXCR6 inh inactive, CCR6 antagonist inactive, APJ agonist inactive, m5-HT2A agonist inactive and APJ antagonist inactive.
Screening O=S(=O)(N1CCCCC1)N1CCCN(S(=O)(=O)N2CCCCC2)CC1 returned EBI2 antag inactive, CXCR6 inh inactive, CCR6 antagonist inactive, APJ agonist inactive, m5-HT2A agonist 15.2, APJ antagonist inactive, MOR ag counter inactive and HTR2A ag conf inactive.
For O=C(Nc1ccc(F)cc1F)Nc1ccccc1C(=O)NCCN1CCNC1=O the results were EBI2 antag inactive, CXCR6 inh inactive, CCR6 antagonist inactive, APJ agonist inactive, m5-HT2A agonist 39.9, APJ antagonist inactive, MOR ag counter inactive and HTR2A ag conf inactive.
`CC1(C)C(C=C(Cl)Cl)C1C(=O)N1CCN(Cc2ccccc2)CC1` (stereo unspecified) gave EBI2 antag inactive, CXCR6 inh inactive, CCR6 antagonist inactive, APJ agonist inactive, m5-HT2A agonist 20, APJ antagonist inactive, MOR ag counter inactive and HTR2A ag conf 76.
